# Screens from PubChem.
# Most compounds without a hit are left out; they make up all but 4.2% or so of the library.
# SKKanGAS inh – inhibitors of SKKanGAS S. pyogenes growth in kanamycin (SK-promoter or general growth effect); inhibition, % at 7.5 µM; BacTiter-Glo, 6 h; 1.3% of 300,000 active;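 active = mean replicate score, as percent of positive control median, at least 50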;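 also: strain carries kanamycin resistance gene driven by streptokinase promoter and grows in 40 µg/ml kanamycin; loss of luminescence reflects streptokinase promoter inhibition or plain growth inhibition; 0% = median of DMSO wells and 100% = positive control at its reference dose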
# Autophagy HCS – alters autophagy in cells; MEF GFP-LC3 puncta imaging; test concentration mostly 10 µM; 0.98% of 190,000 active; AID 463193; calls only at 10 µM (by protocol);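 active = percentage of spot-positive cells more than 3 SD above its plate mean, without a fluorescence outlier flag or 80% toxicity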;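 also: spot-positive cell cutoff set from DMSO-treated cells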
# WT yeast gro inh – growth inhibition of WT yeast, mitochondrial fusion screen | inhibition, % at 10 µM | mitochondrial fusion phenotypic screen, WT strain | 2.1% of 190,000 active; in the data active = inhibition above about 58%; tested in S. cerevisiae
# Rad51 HR inh – Rad51 (human) homologous recombination inhibition; hRad51 DNA strand exchange, fluorescence dequenching; inhibition, % at 10 µM; 0.085% of 200,000 active;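 active = inhibition above 40% at the single screening dose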;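 also: 0% = DMSO control wells and 100% = blanks with heterologous ssDNA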
#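 material = hRad51 filaments on single-stranded DNA | timing = filaments 15 min 37 °C, then compound 30 min | signal = FRET fluorescence dequenching, excitation 485 nm, emission 520 nm | benchmarks = control wells and blank wells on each plate | evaluation = percent inhibition relative to plate controls and blanks | compound = 10 µM final, single point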
# Cl transport mod – modulates chloride dependent transport by human KCC2; Q9H2X9; KCC2 cells, thallium flux FluoZin-2 fluorescence; B-score of Tl+ flux slope (higher = more flux/activation; lower = inhibition) at 10 µM; 2.2% of 190,000 active; AID 1456;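 active = thallium flux slope and its plate-corrected score both differing from the plate sample mean at a set confidence after two filtering rounds, in either direction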;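 also: slope of fluorescence scaled to starting intensity during 10 to 20 s after thallium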
# Target sequence (Q9H2X9 whole entry, looked up): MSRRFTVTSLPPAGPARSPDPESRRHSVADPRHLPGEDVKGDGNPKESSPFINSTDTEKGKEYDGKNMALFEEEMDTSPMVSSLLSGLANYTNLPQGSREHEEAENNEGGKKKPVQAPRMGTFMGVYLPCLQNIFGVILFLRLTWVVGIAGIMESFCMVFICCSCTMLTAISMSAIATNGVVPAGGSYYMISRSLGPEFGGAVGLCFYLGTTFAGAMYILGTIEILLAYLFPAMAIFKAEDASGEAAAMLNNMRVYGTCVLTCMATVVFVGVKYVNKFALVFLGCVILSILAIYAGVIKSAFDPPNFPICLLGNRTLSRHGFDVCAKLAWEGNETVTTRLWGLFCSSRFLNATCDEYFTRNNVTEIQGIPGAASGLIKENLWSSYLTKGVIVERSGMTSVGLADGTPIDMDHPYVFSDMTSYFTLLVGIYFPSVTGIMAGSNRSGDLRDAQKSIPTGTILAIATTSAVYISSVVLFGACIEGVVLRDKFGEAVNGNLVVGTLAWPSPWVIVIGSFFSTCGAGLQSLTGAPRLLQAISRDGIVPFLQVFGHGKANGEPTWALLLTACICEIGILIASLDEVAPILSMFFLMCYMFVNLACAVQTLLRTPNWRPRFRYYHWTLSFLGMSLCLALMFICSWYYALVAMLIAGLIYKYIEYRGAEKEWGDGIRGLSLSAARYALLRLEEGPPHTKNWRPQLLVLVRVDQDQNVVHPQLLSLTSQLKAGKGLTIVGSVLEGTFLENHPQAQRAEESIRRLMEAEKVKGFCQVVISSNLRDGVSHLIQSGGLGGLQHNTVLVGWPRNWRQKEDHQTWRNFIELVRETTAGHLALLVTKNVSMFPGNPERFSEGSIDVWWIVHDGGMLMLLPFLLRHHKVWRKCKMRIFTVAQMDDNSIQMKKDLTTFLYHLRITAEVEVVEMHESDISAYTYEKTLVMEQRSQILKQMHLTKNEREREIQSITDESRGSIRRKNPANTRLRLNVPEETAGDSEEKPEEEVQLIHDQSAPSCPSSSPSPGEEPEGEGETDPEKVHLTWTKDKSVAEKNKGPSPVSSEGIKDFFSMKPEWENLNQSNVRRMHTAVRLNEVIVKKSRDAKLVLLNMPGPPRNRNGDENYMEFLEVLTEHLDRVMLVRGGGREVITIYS
# Ins promoter up – MIN6 insulin promoter up-regulation. 0.3% of 190,000 active. AID 1625. MIN6 insulin promoter-GFP reporter, high-content imaging; stronger effect = higher value. z-score at 5 µM;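 active = z-score above 3 at 5 µM with at least 500 cells counted in the well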
# Starred values were filed as active, the others as inactive; i = inactive; ? = inconclusive; nt = not tested or not shown; + = active, no number.
SMILES,SKKanGAS inh,Autophagy HCS,WT yeast gro inh,Rad51 HR inh,Cl transport mod,Ins promoter up
O=C(N=Nc1c(O)n(Cc2ccccc2)c2ccccc12)c1ccc(O)cc1,44,i,57,-1,-0.066,-2
N=c1c2c(n(Cc3ccc(Cl)c(Cl)c3)c3c1CCC3)CCCC2,-1,i,72*,-2,nt,?
Cc1ccc(OCCC(=O)OCC(=O)Nc2c(C)nn(-c3ccccc3)c2C)cc1,14,nt,nt,nt,nt,nt
O=C(O)c1cccc(-n2c(-c3cnccn3)n[nH]c2=S)c1,-12,i,-5,8,-1.1,0.63
CC1C(=O)C(C)C(c2cc(Cl)ccc2O)NC1c1cc(Cl)ccc1O (centres undefined),74*,nt,nt,nt,nt,nt
CSc1cccc(NC(=S)N(CCCN2CCCC2)Cc2cccs2)c1,-2,i,-11,-36,0.4,-1.1
COc1cc2c(cc1N/C=C(\C#N)c1nc(-c3ccccc3)cs1)oc1ccccc12,4,+,4,5,-1.2,nt
O=C(CSc1cccc[n+]1[O-])c1ccc(Cl)s1,13,i,-1,6,-0.061,-0.05
Cc1cc(C(=O)N/N=C/c2cc([N+](=O)[O-])ccc2O)c2ccccc2n1,92*,i,-2,nt,-0.74,-0.15
Brc1ccc(-c2cn3c(n2)CCc2ccc4cccnc4c2-3)cc1,76*,i,11,3,-0.15,0
COc1c(Br)cc(Br)cc1/C=N/NC(=O)c1cccnc1,-2,nt,nt,nt,nt,nt
COc1ccc2[nH]c(C(=O)NCc3ccccc3)c(C)c2c1,0,nt,nt,nt,nt,nt
Clc1ccc(-[n+]2c(-c3cccc(Br)c3)[nH]c3nc4ccccc4nc32)cc1,85*,nt,nt,-2,-2.5,-0.33
O=[N+]([O-])c1ccc(/C=N/NC(=S)Nc2ccc(Cl)cc2Cl)s1,77*,nt,nt,3,1.8,0.07
CC(C)(C)c1nnc(NC(=O)C2CC(=O)N(CCc3ccc(F)cc3)C2)s1 (centres undefined),1,nt,nt,nt,nt,nt
Cc1ccc(S(=O)(=O)Nc2nc3ccccc3nc2NCc2ccco2)cc1,16,i,18,-5,nt,-0.03
OCCCCNCc1ccc(OCc2ccc(Cl)cc2Cl)cc1,3,i,32,-6,-0.72,-0.13
O=c1c2c3c(sc2nc(NCCO)n1CCc1ccccc1)CCCCC3,-3,i,70*,-4,-1.5,-0.66
O=C(O)/C=C/c1cn(Cc2ccccc2)nc1-c1cccnc1,-5,nt,nt,45*,-1.9,0.64
CC1CCCC(C)N1C(=O)c1cccc2c1-c1ccccc1/C2=N/O (centres undefined),nt,i,15,2,-0.11,nt
CCOC(=O)c1cnc2ccc(C(=O)OC)cc2c1Nc1ccc2c(c1)OCCO2,3,+,32,-4,-0.47,nt
Cc1ccccc1-c1ncc(CN2CCN(C3CCCC3)C(CCO)C2)cn1 (centres undefined),-9,i,3,30,1.2,0.26
CCN=c1scc(-c2ccco2)n1/N=C/c1ccc(OC)c(O)c1,3,i,59*,2,-1.7,0.36
CC(=O)Nc1ccc(NC(=O)C(C)OC(=O)CNS(=O)(=O)c2ccc(Br)cc2Cl)cc1 (centres undefined),-15,nt,nt,nt,nt,nt
CCC(Cc1ccccc1)NS(=O)(=O)c1c(C)nc2sccn2c1=O (centres undefined),4,nt,nt,nt,nt,nt
SMILES,SKKanGAS inh,Autophagy HCS,WT yeast gro inh,Rad51 HR inh,Cl transport mod,Ins promoter up
COc1ccc(CNC(=O)CN2C(=O)COc3ccc(S(=O)(=O)N4CCCC4)cc32)cc1,1,nt,nt,nt,nt,nt
O=C(CSC1=NC2(CCCCCC2)N=C1c1ccccc1)Nc1ccc2c(c1)OCCO2,6,i,58*,nt,-0.15,0.59
COc1ccc(-c2cn3c(C)c(C(=O)Nc4ccncc4)sc3n2)cc1,-2,i,16,4,0.56,1.3
COc1ccc(C(C)=O)cc1COc1cc(C)c(Cl)c(C)c1,50*,nt,nt,8,0.11,-0.24
Cc1ccc(C(=O)N/N=C/c2cc(Br)ccc2O)cn1,69*,nt,nt,nt,nt,nt
CC(=O)CSc1ncnc2sc3c(c12)CCCC3,-1,i,22,nt,2.2,nt
CCC(=O)N(CCC(Cc1ccccc1)c1ccc2c(c1)OCO2)Cc1ccccc1F (centres undefined),52*,i,nt,nt,0.62,nt
COc1ccc(N2CC(C(=O)OC(C)C(=O)c3ccccc3)CC2=O)cc1 (centres undefined),-5,i,-6,15,-1.4,1.2
Cc1ncc(CO)c(/C=N/NC(=S)Nc2cccc(Cl)c2)c1O,-8,i,16,-10,-1.6,-0.28
Cn1nc(-c2ccccc2)c(CSc2ccccc2Cl)c1Cl,75*,i,45,-7,-0.073,-0.12
c1ccc(N2CCN(Cc3nnnn3C3CCCCC3)CC2)cc1,-11,i,-5,3,-0.72,nt
COc1cccc(-c2nc(N3CCN(C)CC3)c3ccccc3n2)c1O,5,nt,nt,36,-0.23,-0.21
C[C@H](NC(=O)C1CC(=O)N(c2ccc3c(c2)OCCO3)C1)C(=O)N1CCCCC1 (some centres undefined),-1,nt,nt,nt,nt,nt
Cc1ccc(C(=O)NC(=S)Nc2ccccc2C(F)(F)F)cc1C,37,i,80*,1,nt,-0.26
Cc1ccc(S(=O)(=O)N2CCC(C(=O)OC(C)C(=O)NCc3ccccc3)CC2)cc1C (centres undefined),30,nt,nt,nt,nt,nt
O=C1c2cccc3cccc(c23)C(=O)N1CC1CCN(CC(O)COc2ccc3ccccc3c2)CC1 (centres undefined),70*,nt,nt,nt,nt,nt
CCCC(=O)NC(c1ccc(C)cc1)c1ccc2cccnc2c1O (centres undefined),72*,nt,nt,nt,nt,nt
CC(C)(C)NCC(O)(c1ccc(Cl)cc1)c1ccc(Cl)cc1,5,i,0,6,nt,-2.2
CC(C)SCc1cc(N2CCCC2)nc(-c2ccccc2)n1,-13,i,58*,5,0.36,-1
Cc1occc1C(=O)N/N=C/C1=C(N2CCOCC2)C(=C\c2ccc(Cl)cc2Cl)/CC1,12,+,2,-19,1.2,-0.15
N#C/C(=C\c1cccc(NC(=O)c2ccccc2Cl)c1)C(=O)NCCc1ccccc1,-2,i,84*,2,-0.51,-0.36
COc1cc(/C=N/Nc2nc3ccccc3s2)cc([N+](=O)[O-])c1O,54*,nt,nt,13,-2.2,-0.36
CCC(=O)Nc1nnc(SCc2ccccc2F)s1,nt,i,9,-2,1.3,-0.8
COc1ccccc1-c1cc(C(F)(F)F)nc(N2CCCCC2)n1,-10,i,74*,-1,nt,-0.67
CCOCCCNC(=O)C(NC(=O)c1ccc2c(c1)OCO2)c1ccccc1 (centres undefined),-3,+,3,7,1.8,-0.39
COc1ccc2nc(N/C(N)=N/C(=S)Nc3cccc(C)c3)nc(C)c2c1,42,i,27,5,-0.21,-0.81
